The source made the active and inactive calls. No cut-off for these calls is given here.
Key:
HT-29 = assay: Antiproliferative activity against human HT-29 cells after 48 hrs by SRB assay; assay type: functional, cell-based; conditions: HT-29, 48 h
Outline: (§1)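 Cells grown in DMEM with 5% FBS at 37 C; seeded per well at 2.5 x 10^3 (HT-1080), 4.0 x 10^3 (HT-29), 3.0 x 10^3 (M21) or 2.5 x 10^3 (MCF7). Drugs from 40 mM DMSO stock, serial dilutions, final 100 µM to 78 nM, DMSO <0.5%.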

[1] = Alkylating activity at DNA (unknown origin) after 90 mins by colorimetric NBP assay relative to chlorambucil; assay type: functional
Outline: (§2)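 NBP alkylation kinetics (Bardos colorimetric method): 400 nmol drug in 1 mL ethanol mixed with 1 mL NBP (10% v/v in 95% ethanol), 1 mL 50 mM acetate buffer pH 4.3 and 1 mL ethanol, kept on ice, then heated at 80 C in shaking water bath; stopped on ice 5 min after 0, 30, 60, 90 min. Rate constant from linear regression of absorbance curve; chlorambucil as positive control.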

M21 [2] = assay: Cell cycle arrest in human M21 cells assessed as accumulation at sub-G1 phase at 2 times IC50 after 24 hrs by DAPI staining based flow cytometry relative to control
M21 [3] = assay: Induction of DNA damage in human M21 cells assessed as increase in gammaH2Ax level at 5 times IC50 after 24 hrs by immunofluorescence based epifluorescence microscopy; assay type: functional, cell-based
Outline: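 M21 cells (1 x 10^5) on fibronectin-coated (5 µg/mL, 1 h, 37 C) cover slides, 24 h attachment, then drug for 24 h; DMSO 0.25% in medium as control. Fixed with 3.7% formaldehyde, permeabilized with 0.1% saponin/3% BSA, mouse anti-H2AX pS139 (1:8000), DAPI nuclear stain; γH2AX foci imaged by epifluorescence microscopy.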

MCF7 = assay: Antiproliferative activity against human MCF7 cells after 48 hrs by SRB assay; assay type: functional, cell-based; conditions: MCF7, 48 h; outline: as §1
M21 [4] = assay: Antiproliferative activity against human M21 cells after 48 hrs by SRB assay; assay type: functional, cell-based; conditions: M21, 48 h; outline: as §1
M21 [5] = assay: Cell cycle arrest in human M21 cells assessed as accumulation at S phase at 2 times IC50 after 24 hrs by DAPI staining based flow cytometry relative to control
M21 [6] = assay: Cell cycle arrest in human M21 cells assessed as accumulation at G2/M phase at 2 times IC50 after 24 hrs by DAPI staining based flow cytometry relative to control
M21 [7] = assay: Cell cycle arrest in human M21 cells assessed as accumulation at G0/G1 phase at 2 times IC50 after 24 hrs by DAPI staining based flow cytometry relative to control
HT-1080 = assay: Antiproliferative activity against human HT1080 cells after 48 hrs by SRB assay; assay type: functional, cell-based; conditions: HT-1080, 48 h; outline: as §1
[8] = Alkylating activity at DNA (unknown origin) after 90 mins by colorimetric NBP assay; assay type: functional; outline: as §2
M21 [9] = assay: Cell cycle arrest in human M21 cells assessed as accumulation at G0/G1 phase at 1.8 uM after 24 hrs by DAPI staining based flow cytometry relative to control; assay type: functional
Outline: (§3)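 Flow cytometry in M21 cells seeded in six-well plates, allowed 24 h, then exposed 24 h to drug (2- or 5-fold IC50); DMSO 0.5% control. Trypsinized, PBS-washed, fixed in ice-cold EtOH, stained with 2 mg/mL DAPI in PBS; sub-G1, G0/G1, S and G2/M fractions measured on LSR II cytometer.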

M21 [10] = assay: Cell cycle arrest in human M21 cells assessed as accumulation at G2/M phase at 1.8 uM after 24 hrs by DAPI staining based flow cytometry relative to control; assay type: functional; outline: as §3
M21 [11] = assay: Cell cycle arrest in human M21 cells assessed as accumulation at sub-G1 phase at 1.8 uM after 24 hrs by DAPI staining based flow cytometry relative to control; assay type: functional; outline: as §3
M21 [12] = assay: Cell cycle arrest in human M21 cells assessed as accumulation at S phase at 1.8 uM after 24 hrs by DAPI staining based flow cytometry relative to control; assay type: functional; outline: as §3
M21 [13] = assay: Cell cycle arrest in human M21 cells assessed as accumulation at G2/M phase at 2 times IC50 after 24 hrs by DAPI staining based flow cytometry relative to control; assay type: functional; outline: as §3
M21 [14] = assay: Cell cycle arrest in human M21 cells assessed as accumulation at sub-G1 phase at 2 times IC50 after 24 hrs by DAPI staining based flow cytometry relative to control; assay type: functional; outline: as §3
M21 [15] = assay: Cell cycle arrest in human M21 cells assessed as accumulation at G0/G1 phase at 2 times IC50 after 24 hrs by DAPI staining based flow cytometry relative to control; assay type: functional; outline: as §3
M21 [16] = assay: Induction of DNA damage in human M21 cells assessed as increase in gammaH2Ax level at 5 times IC50 after 24 hrs by immunofluorescence based epifluorescence microscopy
M21 [17] = assay: Cell cycle arrest in human M21 cells assessed as accumulation at S phase at 2 times IC50 after 24 hrs by DAPI staining based flow cytometry relative to control; assay type: functional; outline: as §3

SMILES	IC50 (HT-29) [µM]	IC50 (MCF7) [µM]	IC50 (HT-1080) [µM]	fold change (FC) [1]	Activity (M21 [2]) [%]	Activity (M21 [3])	IC50 (M21 [4]) [µM]	Activity (M21 [5]) [%]	Activity (M21 [6]) [%]	Activity (M21 [7]) [%]	K [8] [×10⁻³ /s]	Activity (M21 [9]) [%]	Activity (M21 [10]) [%]	Activity (M21 [11]) [%]	Activity (M21 [12]) [%]	Activity (M21 [13]) [%]	Activity (M21 [14]) [%]	Activity (M21 [15]) [%]	Activity (M21 [16])	Activity (M21 [17]) [%]
CCNC(=O)Nc1ccc(S(=O)(=O)Oc2ccccc2I)cc1	5.3	1.1	0.14	42	0.3	Active	5.6	23.4	8.7	67.6	0.12									
CCCNC(=O)Nc1ccc(S(=O)(=O)Oc2ccccc2I)cc1	6.8	2.9	0.7	13	0.1	Active	5.4	26.6	10.7	62.6	0.4									
CC[C@@]1(O)C(=O)OCc2c1cc1n(c2=O)Cc2cc3c(CN(C)C)c(O)ccc3nc2-1 [TOPOTECAN]		0.2	0.5									45.2	22.8	0.1	31.9					
O=C(CCCl)Nc1ccc(S(=O)(=O)Oc2ccccc2I)cc1	14	8.9	4.2	84			12				0.063					37.4	0.2	27.5	Active	34.9
CC(C)c1ccccc1OS(=O)(=O)c1ccc(NC(=O)CCCl)cc1	16	9	6.5	220			14				0.024					30.6	0.1	33.7	Active	35.6
CCC(=O)Nc1ccc(S(=O)(=O)Oc2ccccc2I)cc1	11	8.1	7.2	11			11				0.49					11.4	0.2	60.4	Active	28
CCC(=O)Nc1ccc(S(=O)(=O)Oc2ccccc2C(C)C)cc1	7.4	11	2.1	17			11				0.31					15.4	0.6	39.6	Active	44.4
CCNC(=O)Nc1ccc(S(=O)(=O)Oc2ccccc2C(C)C)cc1	1.1	10	0.25	14	0.8	Active	4.7	31.5	8.9	58.8	0.37									

The remaining molecules from weak to strong by IC50 (MCF7), led by results:

IC50 (HT-29) [µM]	IC50 (MCF7) [µM]	IC50 (HT-1080) [µM]	SMILES	fold change (FC) [1]	Activity (M21 [2]) [%]	Activity (M21 [3])	IC50 (M21 [4]) [µM]	Activity (M21 [5]) [%]	Activity (M21 [6]) [%]	Activity (M21 [7]) [%]	K [8] [×10⁻³ /s]	Activity (M21 [9]) [%]	Activity (M21 [10]) [%]	Activity (M21 [11]) [%]	Activity (M21 [12]) [%]	Activity (M21 [13]) [%]	Activity (M21 [14]) [%]	Activity (M21 [15]) [%]	Activity (M21 [16])	Activity (M21 [17]) [%]
11	9.7	2	CCCC(=O)Nc1ccc(S(=O)(=O)Oc2ccccc2I)cc1	60			9				0.088					40.1	0.1	37	Active	22.8
9.6	7.6	2.8	O=C(NCCCCl)Nc1ccc(S(=O)(=O)Oc2ccccc2I)cc1	44	0.1	Active	4.6	32	13.5	54.4	0.12									
6.9	7.4	2.7	CC(C)c1ccccc1OS(=O)(=O)c1ccc(NC(=O)NCCCCl)cc1	160	0.8	Active	9.3	38.6	17.2	43.4	0.033									
15	6.5	11	CC(C)c1ccccc1OS(=O)(=O)c1ccc(NC(=O)C(C)(C)C)cc1	780			6.2				0.007					16	0.4	36.7	Active	46.9

Source: ChEMBL document CHEMBL4270536, “Preparation, characterisation and biological evaluation of new N-phenyl amidobenzenesulfonates and N-phenyl ureidobenzenesulfonates inducing DNA double-strand breaks. Part 3. Modulation of ring A” (Eur J Med Chem, 2018)
